How the values were obtained:
[1] = biological target: T1, C-C chemokine receptor type 5 (Homo sapiens, UniProt P51681); test: Inhibitory activity against human CC chemokine receptor 5
Procedure, shortened: (§1)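 Displacement of [125I]-labeled MIP-1α from human CCR5 on CHO cell membranes, described as a GP120-membrane-based assay. IC50 values are averages of triplicate measurements, with a standard compound run to check variability between assays. Single-point lines are percent inhibition at 2 μM.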
Target sequence in this assay (P51681 whole entry): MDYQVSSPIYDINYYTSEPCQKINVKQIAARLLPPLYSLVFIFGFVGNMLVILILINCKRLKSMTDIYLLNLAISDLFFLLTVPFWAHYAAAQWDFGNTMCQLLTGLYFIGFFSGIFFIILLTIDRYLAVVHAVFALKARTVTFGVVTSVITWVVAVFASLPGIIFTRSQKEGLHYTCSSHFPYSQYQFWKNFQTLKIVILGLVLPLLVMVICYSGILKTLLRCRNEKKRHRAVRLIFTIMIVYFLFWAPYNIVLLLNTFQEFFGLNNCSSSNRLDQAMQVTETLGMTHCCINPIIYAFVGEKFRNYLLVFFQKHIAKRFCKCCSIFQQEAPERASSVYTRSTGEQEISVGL

[2] = system: Human immunodeficiency virus 1; test: (§2) In vitro antiviral activity against HIV-1 infected HeLa cells; type: functional; conditions: Human immunodeficiency virus 1, HeLa
Procedure, shortened: (§3)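 Cell-culture HIV-1 infectivity assay in HeLa cells. Read-out is the IC90, with the IC50 given for some entries.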

[3] = Plasma clearance in rat; type: ADME, organism-based; conditions: read-out: Clp
[4] = Oral bioavailability in rat; type: ADME, organism-based; conditions: in vivo
Rattus norvegicus = test: Area under curve in rat after p.o. administration; type: ADME, organism-based; conditions: in vivo, po
[5] = Hafl life rat; type: ADME, organism-based; conditions: in vivo
[6] = biological target: T1, C-C chemokine receptor type 5; test: Inhibition of human C-C chemokine receptor 5 by displacement of [125I]-labeled MIP-1alpha from CHO cell membranes
Target sequence in this assay (P51681 whole entry): as above

HeLa [7] = test: as §2; type: functional, cell-based; conditions: Homo sapiens; procedure, shortened: as §3
[8] = system: Human immunodeficiency virus 1; test: Concentration required for anti viral activity against BAL-1 strain of HIV-1 was determined using peripheral blood mononuclear cells; type: functional
Procedure, shortened: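 Seven-day in vitro infectivity assay in peripheral blood mononuclear cells infected with the HIV-1 BAL-1 strain. Read-out is the IC95.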

[9] = biological target: T1, C-C chemokine receptor type 5; test: Inhibitory activity against human Chemokine receptor 5 when co-administered with compound 8f; procedure, shortened: as §1
Target sequence in this assay (P51681 whole entry): as above

HeLa [10] = test: In vitro antiviral activity against HIV-1 infected HeLa cells when co-administered with compound 8f; type: functional; conditions: Homo sapiens; procedure, shortened: as §3
[11] = biological target: T1, C-C chemokine receptor type 5; test: Inhibitory activity against human Chemokine receptor 5 at 2 uM concentration; procedure, shortened: as §1
Target sequence in this assay (P51681 whole entry, looked up): as the sequence (P51681 whole entry) above

[12] = Hafl life in rat; type: ADME, organism-based; conditions: in vivo
[13] = biological target: T1, C-C chemokine receptor type 5; test: Inhibitory concentration to displace [125I]-MIP-1 alpha from […] chemokine receptor 5; procedure, shortened: as §1
Target sequence in this assay (P51681 whole entry): as above

[14] = biological target: T1, C-C chemokine receptor type 5; test: Inhibitory concentration to displace [125I]-MIP-1 alpha from human […] chemokine receptor 5 expressed in CHO cell; type: cell-based; procedure, shortened: as §1
Target sequence in this assay (P51681 whole entry): as above

[15] = biological target: T1, C-C chemokine receptor type 5; test: Inhibitory activity against human […] chemokine receptor 5 when co-administered with compound 8g
Target sequence in this assay (P51681 whole entry): as above

HeLa [16] = test: In vitro antiviral activity against HIV-1 infected HeLa cells when co-administered with compound 8g; type: functional; conditions: Homo sapiens; procedure, shortened: as §3
HeLa [17] = test: In vitro antiviral activity against HIV-1 infected HeLa cells from GP120-membrane-based assay; type: functional; conditions: Homo sapiens; procedure, shortened: as §3

Row | Compound | IC50 [1] | IC90 [2] | other results
1 | O=C(O)[C@@H](C1CCCCC1)N1C[C@H](CN2CCC(c3n[nH]cc3C(F)(F)c3ccccc3)CC2)[C@@H](c2ccccc2)C1 | 2.1 nM | 300 nM | 
2 | CCOC(=O)Cn1nc(Cc2ccccc2)cc1C1CCN(C[C@H]2CN([C@@H](C(=O)O)C3CCCCC3)C[C@@H]2c2ccccc2)CC1 | 9 nM | 11 nM | 
3 | CCn1nc(-c2ccc(CN)cc2)cc1C1CCN(C[C@H]2CN([C@@H](C(=O)O)C3CCCCC3)C[C@@H]2c2ccccc2)CC1 | 112 nM |  | 
4 | O=C(O)[C@@H](C1CCCCC1)N1C[C@H](CN2CCC(c3oncc3Cc3ccccc3)CC2)[C@@H](c2ccccc2)C1 | 0.8 nM | 0.4 nM | clearance [3]: 67 mL/min/kg; bioavailability [4]: 5.9%; AUC N (Rattus norvegicus): 0.03 uM hr dose-1
5 | CCCCn1nc(Cc2ccccc2)cc1C1CCN(C[C@H]2CN([C@@H](C(=O)O)C3CCCCC3)C[C@@H]2c2ccccc2)CC1 | 3 nM | 11 nM | 
6 | O=C(c1ccccc1)c1c[nH]nc1C1CCN(C[C@H]2CN([C@@H](C(=O)O)C3CCCCC3)C[C@@H]2c2ccccc2)CC1 | 41 nM |  | 
7 | CCn1cc(CCc2ccccc2)c(C2CCN(C[C@H]3CN([C@@H](C(=O)O)C4CCCCC4)C[C@@H]3c3ccccc3)CC2)n1 | 2.3 nM | 300 nM | 
8 | CCn1nc(CCc2ccccc2)cc1C1CCN(C[C@H]2CN([C@@H](C(=O)O)C3CCCCC3)C[C@@H]2c2cccc(F)c2)CC1 |  | 11 nM | clearance [3]: 72 mL/min/kg; bioavailability [4]: 3.2%; half-life [5]: 27 min; AUC N (Rattus norvegicus): 0.01 uM hr dose-1; IC50 [6]: 2.2 nM
9 | CCn1cc(Cc2ccccc2)c(C2CCN(C[C@H]3CN([C@@H](C(=O)O)C4CCCCC4)C[C@@H]3c3ccccc3)CC2)n1 | 20 nM | > 300 nM | 
10 | CC(C)(c1ccccc1)c1cn[nH]c1C1CCN(C[C@H]2CN([C@@H](C(=O)O)C3CCCCC3)C[C@@H]2c2ccccc2)CC1 | 11.5 nM |  | 
11 | CCn1ncc(C(=O)c2ccccc2)c1C1CCN(C[C@H]2CN([C@@H](C(=O)O)C3CCCCC3)C[C@@H]2c2ccccc2)CC1 | 23 nM |  | 
12 | CCn1nc(-c2ccc(C#N)cc2)cc1C1CCN(C[C@H]2CN([C@@H](C(=O)O)C3CCCCC3)C[C@@H]2c2ccccc2)CC1 | 16 nM | > 300 nM | IC50 (HeLa [7]): 33 nM
13 | N#Cc1ccc(-c2cc(C3CCN(C[C@H]4CN([C@@H](C(=O)O)C5CCCCC5)C[C@@H]4c4ccccc4)CC3)n[nH]2)cc1 |  | > 300 nM | IC50 (HeLa [7]): 100 nM; IC50 [6]: 7.5 nM
14 | CCn1ncc(C2(c3ccccc3)CC2)c1C1CCN(C[C@H]2CN([C@@H](C(=O)O)C3CCCCC3)C[C@@H]2c2ccccc2)CC1 | 11 nM |  | 
15 | O=C(O)[C@@H](C1CCCCC1)N1C[C@H](CN2CCC(c3cc(Cc4ccccc4)nn3CC(F)(F)F)CC2)[C@@H](c2ccccc2)C1 | 4.8 nM | 33 nM | 
16 | Cn1nc(Cc2ccccc2)cc1C1CCN(C[C@H]2CN([C@@H](C(=O)O)C3CCCCC3)C[C@@H]2c2ccccc2)CC1 | 4.2 nM | 3.7 nM | 
17 | CCn1nc(-c2ccccc2)cc1C1CCN(C[C@H]2CN([C@@H](C(=O)O)C3CCCCC3)C[C@@H]2c2ccccc2)CC1 | 22 nM | > 300 nM | clearance [3]: 3.8 mL/min/kg; bioavailability [4]: 21%; half-life [5]: 90 min; AUC N (Rattus norvegicus): 1.7 uM hr dose-1; IC50 (HeLa [7]): 100 nM
18 | O=C(O)[C@@H](C1CCCCC1)N1C[C@H](CN2CCC(c3n[nH]cc3CCc3ccccc3)CC2)[C@@H](c2ccccc2)C1 | 1.2 nM | 33 nM | 
19 | O=C(O)[C@@H](C1CCCCC1)N1C[C@H](CN2CCC(CCCc3ccccc3)CC2)[C@@H](c2ccccc2)C1 |  |  | IC95 [8]: 93 nM; IC50 [6]: 0.2 nM
20 | CCCn1nc(Cc2ccccc2)cc1C1CCN(C[C@H]2CN([C@@H](C(=O)O)C3CCCCC3)C[C@@H]2c2ccccc2)CC1 | 4.6 nM | 1.2 nM | 
21 | O=C(O)[C@@H](C1CCCCC1)N1C[C@H](CN2CCC(c3cc(-c4cccc5ccccc45)[nH]n3)CC2)[C@@H](c2ccccc2)C1 |  | > 300 nM | IC50 [6]: 7.5 nM
22 | O=C(O)[C@@H](C1CCCCC1)N1C[C@H](CN2CCC(c3nocc3Cc3ccccc3)CC2)[C@@H](c2ccccc2)C1 | 1.2 nM | 3.7 nM | 
23 | O=C(O)[C@@H](C1CCCCC1)N1C[C@H](CN2CCC(c3n[nH]cc3C3(c4ccccc4)CC3)CC2)[C@@H](c2ccccc2)C1 | 4.4 nM | > 300 nM | 

Row | Compound | IC50 [1] | IC90 [2] | other results
24 | CCc1cc(Cc2ccccc2)n(C2CCN(C[C@H]3CN([C@@H](C(=O)O)C4CCCCC4)C[C@@H]3c3ccccc3)CC2)n1 |  |  | IC50 [9]: 78 nM; IC90 (HeLa [10]): > 300 nM
25 | Cc1cc(-c2ccccc2)n(C2CCN(C[C@H]3CN([C@@H](C(=O)O)C4CCCCC4)C[C@@H]3c3ccccc3)CC2)n1 |  |  | inhibition [11]: 65%
26 | O=C(O)[C@@H](C1CCCCC1)N1C[C@H](CN2CCC(c3cc(Cc4ccccc4)n[nH]3)CC2)[C@@H](c2ccccc2)C1 | 2.2 nM | 0.4 nM | 
27 | CCn1nc(Cc2ccccc2)cc1C1CCN(C[C@H]2CN([C@@H](C(=O)O)C3CCCCC3)C[C@@H]2c2ccccc2)CC1 |  | 0.4 nM | clearance [3]: 64 mL/min/kg; bioavailability [4]: 4.1%; half-life [12]: 49.2 min; AUC N (Rattus norvegicus): 0.02 uM hr dose-1; IC50 [13]: 2.1 nM; IC50 [14]: 1.2 nM
28 | COc1ccc(-c2cc(C3CCN(C[C@H]4CN([C@@H](C(=O)O)C5CCCCC5)C[C@@H]4c4cccc(F)c4)CC3)[nH]n2)cc1 |  | > 300 nM | IC50 [6]: 12 nM
29 | CCn1ncc(CCc2ccccc2)c1C1CCN(C[C@H]2CN([C@@H](C(=O)O)C3CCCCC3)C[C@@H]2c2ccccc2)CC1 | 0.6 nM | 0.4 nM | clearance [3]: 79 mL/min/kg; bioavailability [4]: 2.6%; AUC N (Rattus norvegicus): 0.01 uM hr dose-1
30 | O=C(O)[C@@H](C1CCCCC1)N1C[C@H](CN2CCC(c3cc(-c4ccc(Cl)cc4Cl)[nH]n3)CC2)[C@@H](c2cccc(F)c2)C1 |  | > 300 nM | IC50 [6]: 9 nM
31 | CCc1cc(CCc2ccccc2)nn1C1CCN(C[C@H]2CN([C@@H](C(=O)O)C3CCCCC3)C[C@@H]2c2ccccc2)CC1 |  |  | IC50 [15]: 105 nM; IC90 (HeLa [16]): > 300 nM
32 | CCn1ncc(C(C)(C)c2ccccc2)c1C1CCN(C[C@H]2CN([C@@H](C(=O)O)C3CCCCC3)C[C@@H]2c2ccccc2)CC1 | 6.9 nM | 300 nM | 
33 | Cn1cc(CCc2ccccc2)c(C2CCN(C[C@H]3CN([C@@H](C(=O)O)C4CCCCC4)C[C@@H]3c3ccccc3)CC2)n1 |  |  | IC50 [6]: 23 nM
34 | CCCn1cc(CCc2ccccc2)c(C2CCN(C[C@H]3CN([C@@H](C(=O)O)C4CCCCC4)C[C@@H]3c3ccccc3)CC2)n1 |  |  | IC50 [6]: 9 nM
35 | CCc1cc(CCc2ccccc2)n(C2CCN(C[C@H]3CN([C@@H](C(=O)O)C4CCCCC4)C[C@@H]3c3ccccc3)CC2)n1 |  |  | inhibition [11]: 82%
36 | CCn1nc(-c2cccc3ccccc23)cc1C1CCN(C[C@H]2CN([C@@H](C(=O)O)C3CCCCC3)C[C@@H]2c2cccc(F)c2)CC1 |  |  | IC50 [6]: 16 nM
37 | CCn1nc(C2CCN(C[C@H]3CN([C@@H](C(=O)O)C4CCCCC4)C[C@@H]3c3ccccc3)CC2)cc1Cc1ccccc1 | 76 nM | > 300 nM | 
38 | O=C(O)[C@@H](C1CCCCC1)N1C[C@H](CN2CCC(c3[nH]ncc3Cc3ccccc3)CC2)[C@@H](c2ccccc2)C1 | 4.8 nM | 100 nM | 
39 | CCCn1ncc(CCc2ccccc2)c1C1CCN(C[C@H]2CN([C@@H](C(=O)O)C3CCCCC3)C[C@@H]2c2ccccc2)CC1 |  | 11 nM | IC50 [6]: 0.6 nM
40 | Cc1cc(-c2ccccc2)nn1C1CCN(C[C@H]2CN([C@@H](C(=O)O)C3CCCCC3)C[C@@H]2c2ccccc2)CC1 |  |  | inhibition [11]: 79%
41 | O=C(O)Cn1nc(Cc2ccccc2)cc1C1CCN(C[C@H]2CN([C@@H](C(=O)O)C3CCCCC3)C[C@@H]2c2ccccc2)CC1 | 33 nM |  | 
42 | CCN(C(=O)OCc1ccccc1)C1CCN(CC[C@H](CN(C)S(=O)(=O)c2ccccc2)c2cccc(Cl)c2)CC1 |  |  | IC95 [8]: 13 nM; IC50 [6]: 2.4 nM
43 | CCn1ncc(Cc2ccccc2)c1C1CCN(C[C@H]2CN([C@@H](C(=O)O)C3CCCCC3)C[C@@H]2c2ccccc2)CC1 | 3 nM | 3.7 nM | IC90 (HeLa [17]): 10 nM
44 | O=C(O)[C@@H](C1CCCCC1)N1C[C@H](CN2CCC(c3cc(-c4ccc(Cl)cc4)n[nH]3)CC2)[C@@H](c2cccc(F)c2)C1 |  | > 300 nM | IC50 [6]: 4 nM
45 | Cn1ncc(CCc2ccccc2)c1C1CCN(C[C@H]2CN([C@@H](C(=O)O)C3CCCCC3)C[C@@H]2c2ccccc2)CC1 |  | 3.7 nM | IC50 [6]: 1 nM

Source: ChEMBL document CHEMBL1147444, “Antagonists of human CCR5 receptor containing 4-(pyrazolyl)piperidine side chains. Part 1: Discovery and SAR study of 4-pyrazolylpiperidine side chains” (Bioorg Med Chem Lett, 2004)
